# Assay outcomes: PubChem, NMMLSC
# MEKK3 PB1 HTS: MEKK3-MEK5 PB1 interaction, increase or decrease. bead-based flow cytometry, Alexa488-MEK5 binding to MEKK3; actives lie on both sides; 0 = blocked by unlabeled MEK5, 100 = vehicle. Q99759. AID 1529. binding response (% of control), % at 10 µM. 290,000 compounds, 1.4% hits;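 active = binding response more than 3 SD above or below the average of its plate-row segment, actives on both sides; inconclusive = wells at one plate position flagged as instrument error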;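 also: Alexa488 bead fluorescence after subtracting the streptavidin-only scavenger bead signal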
# MEKK2 mut-MEK5: signal of MEK5 binding to mutant human MEKK2 PB1 domain. percent response, % at 10 µM. bead flow cytometry, Alexa488-MEK5 binding to MEKK2 mutant. AID 1530. 290,000 compounds, 0.35% hits; in the data active = percent response above about 24%, passing the limit was not always enough
# Efflux pump mplx: inhibitors of Candida antifungal efflux pumps expressed in yeast; inhibition, % at 10 µM; S. cerevisiae Candida pump triplex, Nile Red efflux; 330,000 compounds, 0.44% hits;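 active = plate passing quality check with inhibition over a set limit, or well fluorescence over plate mean plus 4 SD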;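 also: Nile Red retained in pooled yeast measured as flow cytometry median fluorescence; higher means more Nile Red kept so more efflux inhibition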
# ABCB1 block: blocks JC-1 efflux by human ABCB1 transporter; P08183; CCRF-Adr cells, flow cytometry; inhibition, % at 6.6 µM; 190,000 compounds, 0.067% hits; AID 1326; in the data active = inhibition above about 40%;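 also: higher value means more JC-1 retained so stronger ABCB1 efflux block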
# MEKK2wt PB1 HTS: raises or lowers MEK5 binding to wildtype human MEKK2 PB1 domain; Q9Y2U5; bead flow cytometry, Alexa488-MEK5 binding to MEKK2 WT; actives lie on both sides; binding response (% of control), % at 10 µM; 290,000 compounds, 1.1% hits; in the data active = binding response below about 67% or above about 130%; inconclusive = no clear call, values can overlap the other calls; inactive = in between
# ABCG2 inh: blocks JC-1 efflux by human ABCG2 transporter; IgMXP3 cells, flow cytometry; 190,000 compounds, 0.1% hits; Q9UNQ0; AID 1325; inhibition, % at 6.6 µM;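 active = inhibition above 80%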
# Target sequence (Q9UNQ0 whole entry, looked up): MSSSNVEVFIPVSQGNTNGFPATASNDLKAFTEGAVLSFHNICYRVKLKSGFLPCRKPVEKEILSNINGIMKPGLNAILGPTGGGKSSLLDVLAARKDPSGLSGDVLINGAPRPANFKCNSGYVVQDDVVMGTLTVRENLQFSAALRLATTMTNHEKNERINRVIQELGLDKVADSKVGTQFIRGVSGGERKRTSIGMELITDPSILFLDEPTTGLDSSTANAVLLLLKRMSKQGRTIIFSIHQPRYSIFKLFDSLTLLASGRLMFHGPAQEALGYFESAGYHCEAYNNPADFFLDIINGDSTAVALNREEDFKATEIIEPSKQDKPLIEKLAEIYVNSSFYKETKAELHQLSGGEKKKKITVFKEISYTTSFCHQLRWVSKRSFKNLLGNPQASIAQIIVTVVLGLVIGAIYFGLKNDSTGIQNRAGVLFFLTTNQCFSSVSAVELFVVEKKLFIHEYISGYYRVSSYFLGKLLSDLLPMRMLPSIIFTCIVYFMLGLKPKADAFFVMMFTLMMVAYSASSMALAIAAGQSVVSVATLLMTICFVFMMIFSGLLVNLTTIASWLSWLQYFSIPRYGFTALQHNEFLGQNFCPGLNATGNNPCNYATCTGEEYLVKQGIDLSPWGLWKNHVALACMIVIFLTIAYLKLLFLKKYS
#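 Times: 10 min at 25 °C | Test system: Two drug-resistant human cell lines, ABCG2 and ABCB1 | Quantity: 3 million cells/mL final, two lines in 1:1 ratio | Signal: Flow cytometry, 530 nm JC-1 signal | Dosing: Compound at 6.6 µM | Controls: Nicardipine and DMSO wells | Reagent: JC-1 as fluorescent efflux pump substrate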
# Yeast cmpd fluor: flagged as fluorescent in efflux inhibitor counter-screen; shares compounds with Efflux pump mplx; S. cerevisiae AD/pABC3, compound fluorescence, flow cytometry; fluorescence ratio to DMSO, % at 10 µM; 1,700 compounds, 4% hits; AID 588517;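 active = fluorescence ratio to DMSO above its plate's cutoff, the plate mean ratio plus 5 SD, cut at about 210% in these data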;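 also: unstained yeast with no Nile Red so the signal is compound autofluorescence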
# CaMdr1 efflux inh: inhibitors of Candida albicans Mdr1 efflux pump; shares compounds with Efflux pump mplx; S. cerevisiae AD/CaMDR1, Nile Red efflux, flow cytometry; inhibition, % at 10 µM; 1,700 compounds, 1% hits; AID 588518; in the data active = inhibition above about 26%;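 also: higher means more Nile Red retained so more efflux inhibition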
# CaCdr2 efflux inh: Candida Cdr2 efflux pump inhibition; shares compounds with Efflux pump mplx; S. cerevisiae AD/CaCDR2, Nile Red retention, flow cytometry; Nile Red retention ratio vs DMSO, % at 10 µM; 1,700 compounds, 4% hits; in the data active = Nile Red retention ratio vs DMSO above about 190%;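 also: higher ratio means more blocking of Cdr2 efflux of the dye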
# Cdr1 pump inh: blocks the Candida albicans Cdr1 efflux pump in yeast | 1,700 compounds, 1% hits | inhibition, % at 10 µM | shares compounds with Efflux pump mplx | S. cerevisiae AD/CaCDR1, Nile Red efflux, flow cytometry;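 active = inhibition above the screen-wide mean plus twice its standard deviation, cut at about 32% in these data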
# Numbers stand for hits; . = inactive; ? = inconclusive; / = not tested or not shown. A selection: hits, their analogues and other compounds. The true share with any hit is near 2.5%.
SMILES,MEKK3 PB1 HTS,MEKK2 mut-MEK5,Efflux pump mplx,ABCB1 block,MEKK2wt PB1 HTS,ABCG2 inh,Yeast cmpd fluor,CaMdr1 efflux inh,CaCdr2 efflux inh,Cdr1 pump inh
COCCCNC(=O)CNC(=S)N(Cc1ccccc1F)C1CCCCC1,.,.,.,.,.,.,/,/,/,/
O=C1C2C3C=CC(C4CC34)C2C(=O)N1Cc1ccccc1 (centres undefined),.,.,0.9,.,.,.,.,.,.,.
CC1Cc2ccccc2N1CC(=O)Nc1ccc2c(c1)OCO2 (centres undefined),.,.,12,.,.,.,.,.,.,.
CCCCOC(=O)c1ccc(NC(=O)C(=O)NCc2ccccn2)cc1,.,.,.,/,.,/,/,/,/,/
COc1ccc(OC)c(NC(=O)NNC(=O)c2cc3occc3[nH]2)c1,.,.,1.2,/,.,/,.,.,.,.
CC12CCC(=O)N1C(C(=O)OCC(=O)Nc1ccc(C(F)(F)F)cc1)CS2 (centres undefined),/,/,.,/,/,/,/,/,/,/
O=C(CSc1nnc(Cc2cccs2)n1Cc1ccco1)Nc1cc(Cl)cc(Cl)c1,.,.,.,.,.,.,.,.,.,.
Cc1c(C(=O)NCc2ccc3c(c2)OCO3)cccc1[N+](=O)[O-],.,.,.,.,.,.,/,/,/,/
CC(C)CCNC(=O)CCSCCC(=O)NCCC(C)C,.,.,8.9,.,.,.,.,.,.,.
COc1ccccc1NC(=O)c1ccccc1NC(=O)c1cc(Cl)ccc1NC(=O)c1ccco1,.,.,0.5,.,.,.,.,.,.,.
COc1cccc(NC(=O)CSc2nnc(Cn3cnc([N+](=O)[O-])n3)n2C)c1,.,.,.,.,.,.,/,/,/,/
CC(=O)Nc1ccccc1OCC(=O)NCC(F)(F)F,.,.,0.6,.,.,.,.,.,.,.
Cc1cc(C)c(-c2csc(NC(=O)/C=C/c3cccs3)n2)c(C)c1,.,.,23,.,.,.,.,.,.,.
CCCCN1C(=O)C(=O)N(c2ccccc2)C1=S,.,.,6.5,.,.,.,.,.,.,.
COc1ccc2[nH]c(CN3CCC(n4nccc4NC(=O)C4CC4)CC3)c(C)c2c1,.,.,.,/,.,/,/,/,/,/
Cc1nnc(SCc2ccc([N+](=O)[O-])cc2)o1,.,.,1.0,.,.,.,.,.,.,.
C=CCNCCOc1cccc(Br)c1,.,.,.,.,.,.,/,/,/,/
CC(C)c1ccc(NC2CCCN(C(=O)c3ccsc3)C2)cc1 (centres undefined),.,.,.,/,.,/,/,/,/,/
CCCCN1C(=O)C(=O)N(CC(=O)N2CCN(c3ccccc3)CC2)C1=O,/,/,.,/,/,/,/,/,/,/
COCCn1c(SCC(=O)Nc2ccc(C)cc2)nc2c(oc3ccccc32)c1=O,.,.,.,.,.,.,/,/,/,/
Cc1c(C(=O)NCCSCc2cccc(C(F)(F)F)c2)cnn1-c1ccc(Cl)cc1,.,.,.,/,.,/,/,/,/,/
CNC(=O)CSc1nnc(-c2ccco2)n1-c1cccc(C)c1C,.,.,.,/,.,/,/,/,/,/
N#Cc1ccc(OCC(=O)N2CCN(c3ccc(C(F)(F)F)cn3)CC2)cc1,/,/,0.8,/,/,/,.,.,.,.
COc1ccc2c(c1)OC[C@H]1[C@H]2N2C(=O)c3cc(C)ccc3NC(=O)[C@@]2(C)[C@H]1c1ccccc1,/,/,5.1,/,/,/,.,.,.,.
CC1=C(C(=O)OC2CCC(C)CC2)C(c2ccc(O)c([N+](=O)[O-])c2)NC(=O)N1 (centres undefined),.,.,.,/,.,/,/,/,/,/
SMILES,MEKK3 PB1 HTS,MEKK2 mut-MEK5,Efflux pump mplx,ABCB1 block,MEKK2wt PB1 HTS,ABCG2 inh,Yeast cmpd fluor,CaMdr1 efflux inh,CaCdr2 efflux inh,Cdr1 pump inh
COc1ccc(/C=C2\SC(=O)N(CCC(=O)Nc3ccccc3)C2=O)cc1OC,.,.,7.6,.,.,.,.,.,.,.
O=Cc1cccc(Oc2ccc([N+](=O)[O-])cc2[N+](=O)[O-])c1,.,.,0.7,.,.,.,.,.,.,.
CC(=O)Nc1ccc(NC(=O)c2c(C)nc3ccccn23)cc1,.,.,.,.,.,.,/,/,/,/
CCOc1ccccc1NC(=O)NCCCCc1ccccc1,.,.,.,/,.,/,/,/,/,/
CN(c1ccccc1)c1nc(N)c([N+](=O)[O-])c(NCCO)n1,.,.,.,/,.,/,/,/,/,/
OC(COCc1cccs1)CN1CCN(c2cccc(C(F)(F)F)c2)CC1 (centres undefined),.,.,6.8,.,.,.,.,.,.,.
Cc1cccc(-c2nc(S(=O)(=O)c3ccc(F)cc3)c(NCCCN3CCOCC3)o2)c1,.,.,7.4,/,.,/,.,.,.,.
CC(=O)Oc1c2occc2cc2ccc(=O)oc12,.,.,.,.,.,.,/,/,/,/
COc1ccc(NC(=O)N2c3ccccc3CC2C)cc1OC (centres undefined),.,.,.,.,.,.,/,/,/,/
COc1ccc(-n2c(C(C)(C)C)csc2=Nc2c(C)n(C)n(-c3ccccc3)c2=O)cc1,.,.,.,.,.,.,/,/,/,/
CC(C)(C)NC(=O)N1CCCC(C(=O)c2cccc(Cl)c2)C1 (centres undefined),.,.,.,.,.,.,/,/,/,/
O=C(Cc1ccccc1[N+](=O)[O-])NNC(=O)Nc1ccc2c(c1)OCO2,.,.,.,/,.,/,/,/,/,/
COCCNC(=O)C1CCC(CNS(=O)(=O)c2ccccc2)CC1 (centres undefined),.,.,.,/,.,/,/,/,/,/
C[C@@]12C(=O)Nc3ccccc3C(=O)N1[C@H]1c3cc(Cl)ccc3OC[C@@H]1[C@@H]2c1ccccc1,/,/,.,/,/,/,.,.,.,.
COc1ccc(C2=NN(C(=O)CSc3nc4ccccc4s3)C(c3ccc(F)cc3)C2)cc1 (centres undefined),.,.,.,.,.,.,/,/,/,/
COc1ccc(-c2nc(C(N)=O)c3[nH]c(=O)n(-c4ccccc4OC)c3n2)c(OC)c1,.,.,.,.,.,.,.,.,.,.
COc1nc(N/N=C/c2ccc(-c3ccccc3[N+](=O)[O-])o2)nc(N2CCOCC2)n1,.,.,16,.,.,.,.,.,.,.
CCCCCOCC1CC(C/C(C)=N/NC(N)=O)(C(=O)OCC)C(=O)O1 (centres undefined),.,.,.,/,.,/,/,/,/,/
